# Assay outcomes deposited in PubChem BioAssay by ICCB-Longwood Screening Facility, Harvard Medical School.
# LANA-nucl inh = inhibitors of KSHV LANA-nucleosome binding, primary screen, biochemical, fluorescence polarization, FITC-LANA1-23, chicken nucleosomes | FITC-LANA1-23 / chicken nucleosome fluorescence polarization; active compounds read low | AID 720717, 2013 | z-score (concentration not given with the values) | hit rate 0.3% among 51,000;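 active = both repeat wells score below -2 in polarization z-score versus plate sample wells, excluding overly bright wells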
#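 System – purified chicken nucleosomes with FITC-labelled LANA N-terminal peptide (1-23) · Amount – 240 nM purified chicken nucleosomes (480 nM peptide binding sites), final · Also added – 50 nM FITC-LANA1-23 probe · Medium – TEN-BT buffer, pH 7.5 · Incubation – compound with peptide–nucleosome mix 10–45 min at room temperature · Detection – fluorescence polarization, ex 480 nm, em 535 nm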
# Ab BasE inh = BasE siderophore enzyme inhibitors, primary screen, biochemical, Acinetobacter baumannii ATCC 17978, fluorescence polarization | inhibition, % (concentration not given with the values) | hit rate 0.1% among 84,000 | AID 485350, 2010 | purified BasE, fluorescence polarization binding displacement; in the data active = inhibition above about 25%, passing the limit was not always enough;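 note: 0% = negative plate control signal and 100% = positive plate control signal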
# Starred values were filed as active, the others as inactive; . = no result shown; ! = a repeat was not active. This excerpt belongs to a sample that is enriched for hits.
SMILES,LANA-nucl inh,Ab BasE inh
CCCN1CC=C2C(C#N)=C(N)C(C#N)(C#N)C(c3cccc(OC)c3)C2C1 (stereo not drawn),-0.458,11.4
O=C(Oc1ccc2c(c1)OCO2)c1ccc2c(c1)OCCO2,.,0.6
COC(=O)c1cc(NC(=O)C2CCCN(S(=O)(=O)N3CCC(C)CC3)C2)cc(C(=O)OC)c1 (stereo not drawn),-1.51,1.2
CCc1ccc(N=C2NC(=O)/C(=C/c3cc(C)n(CC)c3C)S2)cc1,-0.131,-0.7
CCN(CC)C(=O)Cn1nnc(-c2ccccc2)n1,-0.291,1.1
CC(C)n1ncc2c(C(=O)OCc3ccc(C#N)cc3)cc(-c3ccccc3)nc21,.,-1.6
COc1cccc(NC(=O)CSc2ncccn2)c1,-0.703,1.3
N#Cc1c(-c2ccc(Cl)cc2)cc[nH]c1=O,0.887,.
CN(C)c1ccc(C(=C2C=CC(=[N+](C)C)C=C2)c2ccc(N(C)C)cc2)cc1,-4.11*!,2.3
O=C(O)COc1c(I)cc(Cl)c2cccnc12,.,-0.4
Nc1nnc(-c2cccs2)c(=O)n1N,.,30.6*
Cc1ccc(N2C(=O)NC(c3ccccc3)(C(F)(F)F)C2=O)nc1 (stereo not drawn),-2.31*,1.7
CSc1nnc(-c2nnc(SC)n2-c2ccccc2)n1-c1ccccc1,-0.0045,-1.6
N#CC(C(=O)Nc1ccc(Cl)c(Cl)c1)=C1Nc2ccccc2N1,0.554,0.5
Oc1cc(O)cc(/C=C/c2ccc(O)c(O)c2)c1,-0.395,86.0*
Nc1ccc(OCC2CCCO2)cc1 (stereo not drawn),0.337,-2.4
Cc1ccc(/C=N/c2sccc2C#N)cc1,-6.48*,.
CC1(C)CC(=O)c2cc(C#N)c(SCc3ccccc3)nc2C1,.,-3.7
CCCCNC(=O)NC1C2CC3CC(C2)CC1C3 (stereo not drawn),0.799,26.4*
N#Cc1c(=O)n(O)c2ccccc2[n+]1[O-],-12.7*,2.1
O=C(Cc1ccccc1)Nn1cnc2c(cnn2-c2ccccc2)c1=O,-0.797,-1.3
S=c1[nH]c2cc(Cl)c3cccnc3c2o1,2.53,51.3*
NC(=O)c1ccsc1NC(=O)COC(=O)c1ccccc1,.,39.7*
CCC(=O)Nn1cnc2c(cnn2-c2ccccc2)c1=O,-2.23*,-0.4
COC(=O)c1cnc(N2CCOCC2)nc1C(F)(F)F,.,2.9
SMILES,LANA-nucl inh,Ab BasE inh
O=c1[nH]c(=O)c2nc3cc(C(F)(F)F)ccc3nc2[nH]1,-2.92*,13.3
N/C(=C\C(=O)C(F)(F)F)c1ccc(Cl)cc1,0.401,-2.4
O=C(/C=C/c1ccccc1)Nc1ccc(O)cc1,.,20.4
O=C(Cc1csc2nc(-c3ccccc3)cn12)NC1CCCC1,-0.382,0.3
O=C(Cn1cc(/C=N/NC(=S)Nc2ccccc2)c2ccccc21)NCc1ccco1,-0.956,0.2
O=C(c1ccccc1)N(Cc1nc(-c2ccccc2)no1)C1CCCCC1,-1.82,1.6
COc1ccc(-c2csc(/C(C#N)=C(\O)CSc3nnc(-c4ccccc4F)n3C3CC3)n2)cc1OC,.,-2.0
CCCN1CC=C2C(C1)C(c1ccc(C(=O)OC)cc1)C(C#N)=C(N)C2(C#N)C#N (stereo not drawn),-1.7,14.3
O=C1NC2(CCCCC2)Nc2ccccc21,0.318,0.0
C/C(=N\NC(=S)N1CCCC1)c1ccccc1,-0.406,0.6
CC(C)CCCC(C)N (stereo not drawn),0.499,.
CCOC(=O)C(=NCC1CCCO1)NNc1cc(Cl)ccc1Cl (stereo not drawn),.,-1.1
CC1=CC(C)=N/C1=C/c1c(O)[nH]c(=O)[nH]c1=O,-7.64*,1.3
C=CCNC(=O)c1cc(C)nc2ccccc12,.,0.7
CC12CCC(=O)N1C(C(=O)OCC(=O)N1c3ccccc3NC(=O)C1(C)C)CS2 (stereo not drawn),.,2.2
CCOC(=O)c1cc2c(=O)n3ccccc3nc2n(C2CCCCC2)c1=NC(=O)c1cccnc1,-2.58*,1.9
CCOC(=O)Nc1ccc2c(CNCC(C)C)cc(=O)oc2c1,.,-0.2
CC(C)NC(=O)NC1C2CC3CC(C2)CC1C3 (stereo not drawn),1.52,-0.8
COc1cccc(CN(C)C(=O)c2ccc3ccccc3n2)c1OC,.,-0.6
O=C1CCC(C(=O)OCc2ccc(Br)cc2)=NN1,.,-1.0
COc1cccc(=O)c2c(C)oc(C)c12,-4.36*,12.3
CCOc1cc(/C=C/c2ccccc2OC)cc(=O)c2c(C)oc(C)c12,.,16.3
COc1cc(N)c(Cl)cc1C(=O)NC1CCN(CCCOc2ccc(F)cc2)CC1OC (stereo not drawn),-0.152,-3.5
O=C(OCC(=O)c1ccc[nH]1)c1ccc(-n2cnnn2)cc1,.,-1.9
COc1ccc(CN2CCc3ccccc3C2)cc1,-1.05,0.6
SMILES,LANA-nucl inh,Ab BasE inh
CCn1c(O)c(C=Nc2cccc(O)c2)sc1=S,-2.41*,0.3
CN(C)C(=O)CSc1nnc(-c2ccncc2)n1C,0.716,-0.3
O=c1c(-c2ccc(Oc3ccccc3)cc2)[n+]([O-])c2ccccc2n1O,0.258,0.4
O=C(Nc1ccccc1)N(Cc1nc(-c2ccccc2)no1)C1CCCCC1,-2.13*,1.8
N#CC1(C#N)C2C=CC(C2)C1(C#N)C#N,-0.0505,2.1
O=c1cc(CN2CCCc3ccccc32)nc2sccn12,-7.88*,12.2
Cc1cc(Cl)nc2ccccc12,.,0.9
COC(=O)C1=CNC=C(C(=O)OC)C1c1ccc(Cl)cc1,0.369,0.6
O=C(CSCc1ccccc1)Nc1cc(=O)[nH]c(=O)[nH]1,-0.529,0.9
COc1ccc(OCCn2cnc3ccccc32)cc1,-0.196,25.9*
O=C(CCN1C(=O)/C(=C\c2ccco2)SC1=S)NN1CCOCC1,2.32,-0.9
O=C1c2ccccc2C(=O)N1Cc1cc(=O)n2ccsc2n1,.,1.9
CCOC(=O)c1cc(-c2ccc(/C=C(\C#N)C(N)=C(C#N)C#N)o2)ccc1Cl,-4.52*,6.5
O=C1NC2(Cc3ccccc3C2)Nc2ccccc21,-2.05*,1.6
Nc1cccnc1Nc1ccccc1,-3.06*,23.8
CCCCC/C=C\C/C=C\C/C=C\C/C=C\CCCC(=O)OC(CO)CO,-2.11*,-1.4
COC(=O)/C(C#N)=C/c1ccccc1I,.,2.4
Cn1cccc1C(=O)Nc1cccc(C(F)(F)F)c1,.,1.0
CCNc1ncnc2c1oc1ccccc12,0.301,-1.3
N#C/C(=C/c1ccc(-c2ccc(S(N)(=O)=O)cc2)o1)C(=O)Nc1cc(Cl)ccc1Cl,-5.68*,29.9
O=C(O)c1cc(-c2ccccc2)nc2c1cnn2Cc1ccncc1,.,99.1*
Cc1cccc(OCC(=O)N(Cc2ccco2)Cc2ccco2)c1,0.493,27.8*
O=C(COc1cc(Cl)c(Cl)cc1Cl)NCCN1C(=O)CSC1=O,.,-1.2
N#CC1=C(N)C(C#N)(C#N)C(c2ccco2)C2CN(Cc3ccccc3)CC=C12 (stereo not drawn),-5.42*,27.9
Cc1ccc(C)c(OCCn2cc(/C=C3\C(=N)N4N=C(S(C)(=O)=O)SC4=NC3=O)c3ccccc32)c1,-0.0335,7.5
C/C(=N\O)C1(C)N(O)C(C)(C)C(c2ccc(C)cc2)=[N+]1[O-] (stereo not drawn),.,1.3
